The test system of assay [1] is A549. Nature of the assay: Cytotoxicity against human A549 cells assessed as inhibition of cell growth after 48 hrs by MTT assay. In kind it is functional, cell-based. As to conditions: A549, 48 h. The method, boiled down: (§1)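 Exponentially growing cells seeded at 2.0 × 10⁴ per well in 24-well plates, drug-treated in triplicate for 48 h at 37 °C under 5% CO₂. MTT in RPMI-1640 was added, followed by 2–3 h at 37 °C. Formazan was dissolved in DMSO and OD read at 540 nm. Viability is given as % of untreated cells (100%), mean ± SEM of three determinations.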
Background: Tetrazolium dyes change colour on reduction, which living cells bring about.

Assay [2] relates to SK-N-SH. Nature of the assay: Cytotoxicity against human SK-N-SH cells assessed as inhibition of cell growth after 48 hrs by MTT assay. It is filed as functional, cell-based. The method, boiled down:
as §1

In assay [3] the test system is SK-N-SH. Nature of the assay: Cytotoxicity against human SK-N-SH cells assessed as cell viability at 50 uM after 48 hrs by MTT assay relative to untreated control. In kind it is functional. To be noted: read-out: Activity. The method, boiled down:
as §1

For assay [4], the system named is SK-N-SH. As to the kind of experiment: Cytotoxicity against human SK-N-SH cells assessed as cell viability at 10 uM after 48 hrs by MTT assay relative to untreated control. It is filed as functional. As to conditions: read-out: Activity. In outline:
as §1

Assay [5] has as its system A549. Nature of the assay: Cytotoxicity against human A549 cells assessed as cell viability at 10 uM after 48 hrs by MTT assay relative to untreated control. It is filed as functional. To be noted: A549, 48 h, read-out: Activity. In outline:
as §1

The subject of assay [6] is A549. Nature of the assay: Cytotoxicity against human A549 cells assessed as cell viability at 50 uM after 48 hrs by MTT assay relative to untreated control. In kind it is functional. To be noted: A549, 48 h, read-out: Activity. In outline:
as §1

Assay [7] deals with SK-N-SH. Nature of the assay: Cytotoxicity against human SK-N-SH cells assessed as cell viability at 25 uM after 48 hrs by MTT assay relative to untreated control. It is filed as functional. To be noted: read-out: Activity. In outline: as §1
Assay [8] relates to A549. As to the kind of experiment: Cytotoxicity against human A549 cells assessed as cell viability at 25 uM after 48 hrs by MTT assay relative to untreated control. As to conditions: A549, 48 h, read-out: Activity. In kind it is functional. In outline:
as §1

For assay [9], the system named is A549. As to the kind of experiment: Cytotoxicity against human A549 cells assessed as cell viability at 0.1 uM after 48 hrs by MTT assay relative to untreated control. In kind it is functional. As to conditions: A549, 48 h, read-out: Activity. The method, boiled down: as §1
Assay [10] relates to SK-N-SH. Nature of the assay: Cytotoxicity against human SK-N-SH cells assessed as cell viability at 5 uM after 48 hrs by MTT assay relative to untreated control. It is filed as functional. To be noted: read-out: Activity. In outline: as §1
Assay [11] has as its system A549. Nature of the assay: Cytotoxicity against human A549 cells assessed as cell viability at1 uM after 48 hrs by MTT assay relative to untreated control. It is filed as functional. The method, boiled down: as §1
Assay [12] deals with SK-N-SH. Nature of the assay: Cytotoxicity against human SK-N-SH cells assessed as cell viability at 0.1 uM after 48 hrs by MTT assay relative to untreated control. To be noted: read-out: Activity. It is filed as functional. In outline:
as §1

For assay [13], the system named is SK-N-SH. Nature of the assay: Cytotoxicity against human SK-N-SH cells assessed as cell viability at 1 uM after 48 hrs by MTT assay relative to untreated control. It is filed as functional. To be noted: read-out: Activity. The method, boiled down: as §1
The test system of assay [14] is A549. As to the kind of experiment: Cytotoxicity against human A549 cells assessed as cell viability at 5 uM after 48 hrs by MTT assay relative to untreated control. As to conditions: A549, 48 h, read-out: Activity. In kind it is functional. The method, boiled down: as §1

In general, pIC50 refers to −log10 of the IC50, conventionally taken in molar units.

Molecules are shown by their SMILES. pIC50: −log10 of the molar value.

Take `CC(=O)O[C@H](CN1CCN(c2ccccc2)CC1)CN1Cc2cc3ccccc3nc2C1=O`: the pIC50 in the assay with A549 [1] is 4.14; in the assay on SK-N-SH [2], 4.17. Moreover, the figures for the viability at 50 µM in the assay on SK-N-SH [3] and in the assay on A549 [6] were 79.3% and 83.3%, respectively. In addition, the values for the viability at 10 µM in the assay with SK-N-SH [4] and in the assay on A549 [5] were 95.5% and 98.4%, respectively. Besides, the viability at 25 µM was 84.2% with SK-N-SH [7] and 85.6% with A549 [8].

As to `O=C1c2nc3ccccc3cc2CN1C[C@@H](O)CN1CCN(c2ccccc2)CC1`, the pIC50 was 4.26 in the assay on A549 [1] and 4.79 in the assay with SK-N-SH [2]. Besides, the values for the viability at 50 µM with SK-N-SH [3] and in the assay with A549 [6] were 49.4% and 74.7%, respectively. For the same molecule, the figures for the viability at 10 µM in the assay on SK-N-SH [4] and in the assay on A549 [5] were 76.8% and 90.7%, respectively. The viability at 25 µM is 69.1% in the assay on SK-N-SH [7] and 81.8% in the assay on A549 [8].

Consider `O=C1c2nc3ccccc3cc2CN1CC(O)CN1CCN(c2ccccc2)CC1` (racemic), for which the negative-log IC50 (pIC50) with A549 [1] was 4.20; with SK-N-SH [2], 4.19. For the same molecule, the viability at 50 µM in the assay on SK-N-SH [3] was 70.5%; with A549 [6], 78.7%. Also, the viability at 10 µM in the assay on SK-N-SH [4] was determined as 78.3%; in the assay with A549 [5], 96.5%. Moreover, the viability at 25 µM in the assay on SK-N-SH [7] was 73.5%; in the assay on A549 [8] it was 85.5%.

Consider `COc1cccc2c1C(=O)c1c(O)c3c(c(O)c1C2=O)C[C@@](O)(C(=O)CO)C[C@@H]3O[C@H]1C[C@H](N)[C@H](O)[C@H](C)O1` [DOXORUBICIN], for which the viability at 0.1 µM in the assay with A549 [9] amounted to 76.6%; in the assay with SK-N-SH [12], 72.5%. In addition, the viability at 5 µM in the assay on SK-N-SH [10] worked out at 51%; in the assay with A549 [14], 33.9%. The pIC50 in the assay on SK-N-SH [2] was 4.70. Further, in the assay with A549 [11], the Activity was found to be 65.33%. Besides, in the assay on SK-N-SH [13], the viability at 1 µM is 60.8%.
